From ChEMBL document CHEMBL1138354, “2-(2'-((dimethylamino)methyl)-4'-(fluoroalkoxy)-phenylthio)benzenamine derivatives as serotonin transporter imaging agents” (J Med Chem, 2007)

Columns and labels:
[1] = tested on: Nucleic Acid; assay: Ratio of drug level in hypothalamus to cerebellum in rat after 120 mins; type: ADME, tissue-based; settings: in vivo, 2 h
Method in brief: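 Rats, 3 per group, given ¹⁸F tracer (10–100 μCi, 0.2 ml sterile water with 1 mg/mL BSA) into the femoral vein under isoflurane. Brain regions, including hypothalamus, striatum and cerebellum, dissected, weighed and counted. % dose/g calculated against a 1% diluted aliquot of the dose. Region/cerebellum ratio is region %dose/g divided by cerebellum %dose/g. SD of the ratio propagated from both means and SDs.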

[2] = tested on: Brain; assay: Biodistribution in iv dosed rat brain after 30 mins; type: ADME, organism-based; settings: in vivo, 0.5 h
Method in brief: (§1)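 [18F]-labeled tracer was given to rats under isoflurane anesthesia: 0.2 ml sterile water with 1 mg/mL BSA and 10–100 μCi, into the femoral vein. Three rats per group. Animals were killed by cervical dislocation under anesthesia at the stated time. Organs were removed, weighed and counted. Uptake was calculated as percent dose against a 1% aliquot of the injected dose counted alongside.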

[3] = tested on: Brain; assay: Biodistribution in iv dosed rat brain after 120 mins; type: ADME, organism-based; settings: in vivo, 2 h; method in brief: as §1
[4] = tested on: Blood; assay: Biodistribution in iv dosed rat blood after 2 mins; type: ADME, organism-based; settings: in vivo; method in brief: as §1
[5] = tested on: Blood; assay: Biodistribution in iv dosed rat blood after 60 mins; type: ADME, organism-based; settings: in vivo, 1 h; method in brief: as §1
[6] = tested on: Blood; assay: Biodistribution in iv dosed rat blood after 120 mins; type: ADME, organism-based; settings: in vivo, 2 h; method in brief: as §1
[7] = tested on: Heart; assay: Biodistribution in iv dosed rat heart after 30 mins; type: ADME, organism-based; settings: in vivo, 0.5 h; method in brief: as §1
[8] = tested on: Heart; assay: Biodistribution in iv dosed rat heart after 60 mins; type: ADME, organism-based; settings: in vivo, 1 h; method in brief: as §1
[9] = tested on: Pancreas; assay: Biodistribution in iv dosed rat pancreas after 2 mins; type: ADME, organism-based; settings: in vivo
[10] = tested on: Pancreas; assay: Biodistribution in iv dosed rat pancreas after 30 mins; type: ADME, organism-based; settings: in vivo, 0.5 h
Method in brief: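 Rats, 3 per group, under isoflurane. ¹⁸F tracer (10–100 μCi) in 0.2 ml sterile water with 1 mg/mL BSA injected into the femoral vein. Killed by cervical dislocation under anesthesia at the stated time. Organs removed, weighed and counted. % dose/organ calculated against counts of a 1% diluted aliquot of the injected dose.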

[11] = tested on: Pancreas; assay: Biodistribution in iv dosed rat pancreas after 60 mins; type: ADME, organism-based; settings: in vivo, 1 h
[12] = tested on: Pancreas; assay: Biodistribution in iv dosed rat pancreas after 120 mins; type: ADME, organism-based; settings: in vivo, 2 h; method in brief: as §1
[13] = tested on: Pancreas; assay: Biodistribution in iv dosed rat pancreas after 240 mins; type: ADME, organism-based; settings: in vivo, 4 h
[14] = tested on: Spleen; assay: Biodistribution in iv dosed rat spleen after 240 mins; type: ADME, organism-based; settings: in vivo, 4 h
[15] = tested on: Muscle tissue; assay: Biodistribution in iv dosed rat muscle after 30 mins; type: ADME, organism-based; settings: in vivo, 0.5 h; method in brief: as §1
[16] = tested on: Bone; assay: Biodistribution in iv dosed rat bone after 30 mins; type: ADME, organism-based, Bone element; settings: in vivo, 0.5 h; method in brief: as §1
[17] = tested on: Bone; assay: Biodistribution in iv dosed rat bone after 60 mins; type: ADME, organism-based, Bone element; settings: in vivo, 1 h; method in brief: as §1
[18] = tested on: Brain; assay: Biodistribution in iv dosed rat brain after 2 mins; type: ADME, organism-based; settings: in vivo; method in brief: as §1
[19] = tested on: Brain; assay: Biodistribution in iv dosed rat brain after 60 mins; type: ADME, organism-based; settings: in vivo, 1 h; method in brief: as §1
[20] = tested on: Nucleic Acid; assay: Ratio of drug level in hypothalamus to cerebellum in rat after 2 mins; type: ADME, tissue-based; settings: in vivo
[21] = tested on: Nucleic Acid; assay: Ratio of drug level in hypothalamus to cerebellum in rat assessed as radioactivity after 60 mins; type: ADME, tissue-based; settings: in vivo, 1 h
[22] = tested on: Nucleic Acid; assay: Ratio of drug level in hippocampus to cerebellum in rat assessed as radioactivity after 120 mins; type: ADME, tissue-based; settings: in vivo, 2 h
Method in brief: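 Groups of three normal rats under isoflurane received the [18F] tracer (10–100 μCi in 0.2 ml sterile water containing 1 mg/mL BSA) into the femoral vein. They were killed by cervical dislocation under anesthesia at the stated time. Cortex, striatum, hippocampus, hypothalamus and cerebellum were dissected, weighed and gamma-counted. %dose/g was set against a 100-fold diluted dose aliquot, and each region was divided by cerebellum.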

[23] = tested on: Nucleic Acid; assay: Ratio of drug level in striatum to cerebellum in rat assessed as radioactivity after 60 mins; type: ADME, tissue-based; settings: in vivo, 1 h
[24] = tested on: Lung; assay: Biodistribution in iv dosed rat lung after 360 mins; type: ADME, organism-based; settings: in vivo, 6 h; method in brief: as §1
[25] = tested on: Liver; assay: Biodistribution in iv dosed rat liver after 360 mins; type: ADME, organism-based; settings: in vivo, 6 h; method in brief: as §1
[26] = tested on: Kidney; assay: Biodistribution in iv dosed rat kidney after 360 mins; type: ADME, organism-based; settings: in vivo, 6 h; method in brief: as §1
[27] = tested on: Muscle tissue; assay: Biodistribution in iv dosed rat muscle after 360 mins; type: ADME, organism-based; settings: in vivo, 6 h; method in brief: as §1
[28] = tested on: Bone; assay: Biodistribution in iv dosed rat bone after 360 mins; type: ADME, organism-based, Bone element; settings: in vivo, 6 h; method in brief: as §1
[29] = tested on: Zone of skin; assay: Biodistribution in iv dosed rat skin after 360 mins; type: ADME, organism-based; settings: in vivo, 6 h
[30] = tested on: Blood; assay: Biodistribution in iv dosed rat blood after 360 mins; type: ADME, organism-based; settings: in vivo, 6 h; method in brief: as §1
[31] = tested on: Heart; assay: Biodistribution in iv dosed rat heart after 360 mins; type: ADME, organism-based; settings: in vivo, 6 h; method in brief: as §1
[32] = tested on: Spleen; assay: Biodistribution in iv dosed rat spleen after 360 mins; type: ADME, organism-based; settings: in vivo, 6 h
[33] = tested on: Brain; assay: Biodistribution in iv dosed rat brain after 360 mins; type: ADME, organism-based; settings: in vivo, 6 h; method in brief: as §1
[34] = tested on: Nucleic Acid; assay: Ratio of drug level in hypothalamus to cerebellum in rat after 360 mins; type: ADME, tissue-based; settings: in vivo, 6 h
[35] = tested on: Nucleic Acid; assay: Ratio of drug level in hippocampus to cerebellum in rat after 360 mins; type: ADME, tissue-based; settings: in vivo, 6 h
[36] = tested on: Nucleic Acid; assay: Ratio of drug level in cortex to cerebellum in rat after 360 mins; type: ADME, tissue-based; settings: in vivo, 6 h
[37] = tested on: Nucleic Acid; assay: Ratio of drug level in striatum to cerebellum in rat after 360 mins; type: ADME, tissue-based; settings: in vivo, 6 h

Row | Ratio [1] | Drug uptake [2] [%ID] | Drug uptake [3] [%ID] | Drug uptake [4] [%ID] | Drug uptake [5] [%ID] | Drug uptake [6] [%ID] | Drug uptake [7] [%ID] | Drug uptake [8] [%ID] | Drug uptake [14] [%ID] | Drug uptake [15] [%ID] | Drug uptake [16] [%ID] | Drug uptake [17] [%ID] | Drug uptake [18] [%ID] | Drug uptake [19] [%ID] | Ratio [20] | Ratio [21] | Ratio [22] | Ratio [23] | also measured | Structure (SMILES)
1 | 7.83 | 1.85 | 0.63 | 11.86 | 3.1 | 4.06 | 0.17 | 0.12 | 0.09 | 9.46 | 7.11 | 4.87 | 1.84 | 1.21 | 1.28 | 5.52 | 3.71 | 3.87 | Drug uptake [9]: 0.92 %ID; Drug uptake [10]: 0.24 %ID; Drug uptake [11]: 0.19 %ID; Drug uptake [12]: 0.08 %ID; Drug uptake [13]: 0.04 %ID | CN(C)Cc1cc(OCC[18F])ccc1Sc1ccccc1N
2 | 3.7 | 1.88 | 2.16 | 4.67 | 7.05 | 6.19 | 0.23 | 0.21 | 0.39 | 15.9 | 8.17 | 8.53 | 2.05 | 1.92 | 0.95 | 2.97 | 2.23 | 2.76 | Drug uptake [24]: 1.89 %ID; Drug uptake [25]: 1.86 %ID; Drug uptake [26]: 1.13 %ID; Drug uptake [27]: 8.98 %ID; Drug uptake [28]: 15.3 %ID; Drug uptake [29]: 6.52 %ID; Drug uptake [30]: 4.75 %ID; Drug uptake [31]: 0.13 %ID; Drug uptake [32]: 0.29 %ID; Drug uptake [33]: 1.36 %ID; Ratio [34]: 4.32; Ratio [35]: 3.08; Ratio [36]: 3.2; Ratio [37]: 3.8 | CN(C)Cc1cc(OCC[18F])ccc1Sc1ccc(Br)cc1N
